Active and inactive are the calls of the source. The calls are words filed in the database; no cut-off is given here.
Experiments:
[1] = molecular target: T1, Cellular tumor antigen p53 (Homo sapiens, UniProt P04637); test: Activation of p53 in human NUGC4 cells assessed as change in CDC25A mRNA level at 60 uM after 18 hrs by RT-PCR method relative to control; assay type: cell-based; conditions: read-out: FC
Outline: (§1)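 p53 signaling qPCR array of 84 p53-pathway genes. Cells were treated in 6-well plates for 18 h with 0.5% DMSO in compound and control samples. Total RNA was extracted and fold-changes were obtained by the ΔΔCt method against untreated control, with β2-microglobulin (B2M) as housekeeping gene. Two independent biological replicates per cell line.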

[2] = molecular target: T1, Cellular tumor antigen p53; test: Activation of p53 in human NUGC4 cells assessed as change in PRKCA mRNA level at 60 uM after 18 hrs by RT-PCR method relative to control; assay type: cell-based; conditions: read-out: FC
[3] = molecular target: T1, Cellular tumor antigen p53; test: Activation of p53 in human NUGC4 cells assessed as change in E2F3 mRNA level at 60 uM after 18 hrs by RT-PCR method relative to control; assay type: cell-based; conditions: read-out: FC; outline: as §1
[4] = molecular target: T1, Cellular tumor antigen p53; test: Activation of p53 in human NUGC4 cells assessed as change in TNFRSF10B mRNA level at 60 uM after 18 hrs by RT-PCR method relative to control; assay type: cell-based; conditions: read-out: FC
[5] = test system: Cellular tumor antigen p53 (Homo sapiens), P04637 [Y220C]; test: Activation of p53 Y220C mutant in human NUGC3 cells assessed as change in IGF1R mRNA level at 60 uM after 18 hrs by RT-PCR method relative to control; assay type: cell-based
Outline: (§2)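 p53 signalling qPCR array covering 84 genes. Cells were exposed for 18 h, with 0.5% DMSO in both compound and control samples. Total RNA was extracted and purified. Fold-changes were calculated by ΔΔCt using β2-microglobulin (B2M) as the housekeeping gene. Two independent biological replicates were run per cell line.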

[6] = molecular target: T1, Cellular tumor antigen p53; test: Activation of p53 in human NUGC4 cells assessed as change in HK2 mRNA level at 60 uM after 18 hrs by RT-PCR method relative to control; assay type: cell-based; conditions: read-out: FC; outline: as §1
[7] = molecular target: T1, Cellular tumor antigen p53; test: Activation of p53 in human NUGC4 cells assessed as change in XRCC5 mRNA level at 60 uM after 18 hrs by RT-PCR method relative to control; assay type: cell-based; conditions: read-out: FC
[8] = test system: Cellular tumor antigen p53 (Homo sapiens), P04637 [Y220C]; test: Activation of p53 Y220C mutant in human NUGC3 cells assessed as change in ESR1 mRNA level at 60 uM after 18 hrs by RT-PCR method relative to control; assay type: cell-based; outline: as §2
[9] = test system: Cellular tumor antigen p53 (Homo sapiens), P04637 [Y220C]; test: Activation of p53 Y220C mutant in human NUGC3 cells assessed as change in TNFRSF10B mRNA level at 60 uM after 18 hrs by RT-PCR method relative to control; assay type: cell-based
Outline: (§3)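 p53 signalling qPCR array covering 84 p53 pathway genes. Cells were exposed for 18 h, and compound and control wells both held 0.5% DMSO. Total RNA was extracted and purified. Fold-changes were calculated by the ΔΔCt method against the untreated sample, with β2-microglobulin (B2M) as the housekeeping gene. Each cell line was run in two independent biological replicates.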

Huh-7 = test: Upregulation of NOXA mRNA level in p53 Y220C mutant knockout human HuH7 cells at 30 uM after 18 hrs by RT-PCR method; assay type: functional, cell-based
[10] = molecular target: T1, Cellular tumor antigen p53; test: Activation of p53 in human NUGC4 cells assessed as change in CDK1 mRNA level at 60 uM after 18 hrs by RT-PCR method relative to control; assay type: cell-based; conditions: read-out: FC; outline: as §1
[11] = molecular target: T1, Cellular tumor antigen p53; test: Activation of p53 in human NUGC4 cells assessed as change in IGF1R mRNA level at 60 uM after 18 hrs by RT-PCR method relative to control; assay type: cell-based; conditions: read-out: FC; outline: as §1
[12] = test system: Cellular tumor antigen p53 (Homo sapiens), P04637 [Y220C]; test: Activation of p53 Y220C mutant in human HuH7 cells assessed as increase in p21 mRNA level at 30 uM after 18 hrs by RT-PCR method; assay type: cell-based
Outline: (§4)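 Real-time PCR. Cells were treated for 18 h, with 0.5% DMSO in both compound and control samples. Relative mRNA levels were quantified by the ΔΔCt method as fold-change against the untreated sample. Each sample was measured in triplicate, and data are given as mean ± SEM with an unpaired t-test.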

[13] = test system: Cellular tumor antigen p53 (Homo sapiens), P04637 [Y220C]; test: Activation of p53 Y220C mutant in human NUGC3 cells assessed as change in ADGRB1 mRNA level at 60 uM after 18 hrs by RT-PCR method relative to control; assay type: cell-based; outline: as §2
[14] = molecular target: T1, Cellular tumor antigen p53; test: Activation of p53 in human NUGC4 cells assessed as change in HDAC1 mRNA level at 60 uM after 18 hrs by RT-PCR method relative to control; assay type: cell-based; conditions: read-out: FC; outline: as §1
[15] = test system: Cellular tumor antigen p53 (Homo sapiens), P04637 [Y220C]; test: Activation of p53 Y220C mutant in human NUGC3 cells assessed as change in MCL1 mRNA level at 60 uM after 18 hrs by RT-PCR method relative to control; assay type: cell-based; outline: as §3
[16] = test system: Cellular tumor antigen p53 (Homo sapiens), P04637 [Y220C]; test: Activation of p53 Y220C mutant in human NUGC3 cells assessed as change in DNMT1 mRNA level at 60 uM after 18 hrs by RT-PCR method relative to control; assay type: cell-based; outline: as §2
[17] = test system: Cellular tumor antigen p53 (Homo sapiens), P04637 [Y220C]; test: Activation of p53 Y220C mutant in human NUGC3 cells assessed as change in CHEK1 mRNA level at 60 uM after 18 hrs by RT-PCR method relative to control; assay type: cell-based; outline: as §2
[18] = test system: Cellular tumor antigen p53 (Homo sapiens), P04637 [Y220C]; test: Activation of p53 Y220C mutant in human NUGC3 cells assessed as change in BID mRNA level at 60 uM after 18 hrs by RT-PCR method relative to control; assay type: cell-based; outline: as §2
[19] = molecular target: T1, Cellular tumor antigen p53; test: Activation of p53 in human NUGC4 cells assessed as change in FAS mRNA level at 60 uM after 18 hrs by RT-PCR method relative to control; assay type: cell-based; conditions: read-out: FC; outline: as §1
[20] = molecular target: T1, Cellular tumor antigen p53; test: Activation of p53 in human NUGC4 cells assessed as change in BIRC5 mRNA level at 60 uM after 18 hrs by RT-PCR method relative to control; assay type: cell-based; conditions: read-out: FC; outline: as §3
[21] = molecular target: T1, Cellular tumor antigen p53; test: Activation of p53 in human NUGC4 cells assessed as change in BRCA2 mRNA level at 60 uM after 18 hrs by RT-PCR method relative to control; assay type: cell-based; conditions: read-out: FC; outline: as §1
[22] = test system: Cellular tumor antigen p53 (Homo sapiens), P04637 [Y220C]; test: Activation of p53 Y220C mutant in human NUGC3 cells assessed as change in BBC3 mRNA level at 60 uM after 18 hrs by RT-PCR method relative to control; assay type: cell-based; outline: as §2
[23] = molecular target: T1, Cellular tumor antigen p53; test: Activation of p53 in human NUGC4 cells assessed as change in DNMT1 mRNA level at 60 uM after 18 hrs by RT-PCR method relative to control; assay type: cell-based; conditions: read-out: FC; outline: as §1
[24] = test system: Cellular tumor antigen p53 (Homo sapiens), P04637 [Y220C]; test: Activation of p53 Y220C mutant in human HuH7 cells assessed as increase in BBC3 mRNA level at 30 uM after 18 hrs by RT-PCR method; assay type: cell-based; outline: as §4
[25] = molecular target: T1, Cellular tumor antigen p53; test: Activation of p53 in human NUGC4 cells assessed as change in CDKN2A mRNA level at 60 uM after 18 hrs by RT-PCR method relative to control; assay type: cell-based; conditions: read-out: FC; outline: as §1
[26] = test system: Cellular tumor antigen p53 (Homo sapiens), P04637 [Y220C]; test: Activation of p53 Y220C mutant in human NUGC3 cells assessed as change in SIRT1 mRNA level at 60 uM after 18 hrs by RT-PCR method relative to control; assay type: cell-based; outline: as §3
[27] = test system: Cellular tumor antigen p53 (Homo sapiens), P04637 [Y220C]; test: Activation of p53 Y220C mutant in human NUGC3 cells assessed as change in FADD mRNA level at 60 uM after 18 hrs by RT-PCR method relative to control; assay type: cell-based; outline: as §2

`CCNC(=O)c1c(O)c(I)c(-n2cccc2)c2sc(N(CC)CC)nc12` was tested. Which fold induction at 60 µM [1] did it give?
Its fold induction at 60 µM is 0.4.

And the fold induction at 60 µM [2]?
Its fold induction at 60 µM is 1.

And the fold induction at 60 µM [3]?
Its fold induction at 60 µM is 0.7.

What about the fold induction at 60 µM [4] of the same compound?
Its fold induction at 60 µM is 1.2.

And the fold change (FC) [5]?
Its fold change (FC) is 1.8.

And the fold induction at 60 µM [6]?
Its fold induction at 60 µM is 0.8.

What about the fold induction at 60 µM [7] of the same compound?
The fold induction at 60 µM was 0.8.

And the fold change (FC) [8]?
The fold change (FC) was 2.3.

What about the fold change (FC) [9] of the same compound?
Its fold change (FC) is 1.8.

What about the Activity (Huh-7) of the same compound?
The Activity was “inactive”.

And the fold induction at 60 µM [10]?
The fold induction at 60 µM was 0.8.

And the fold induction at 60 µM [11]?
Its fold induction at 60 µM is 0.8.

And the Activity [12]?
Its Activity is “Active”.

And the fold change (FC) [13]?
The fold change (FC) was 1.5.

And the fold induction at 60 µM [14]?
The fold induction at 60 µM was 0.8.

What about the fold change (FC) [15] of the same compound?
The fold change (FC) was 1.7.

What about the fold change (FC) [16] of the same compound?
The fold change (FC) was 1.2.

And the fold change (FC) [17]?
The fold change (FC) was 1.2.

What about the fold change (FC) [18] of the same compound?
Its fold change (FC) is 1.2.

What about the fold induction at 60 µM [19] of the same compound?
Its fold induction at 60 µM is 1.

What about the fold induction at 60 µM [20] of the same compound?
The fold induction at 60 µM was 0.6.

And the fold induction at 60 µM [21]?
Its fold induction at 60 µM is 0.6.

What about the fold change (FC) [22] of the same compound?
The fold change (FC) was 2.6.

What about the fold induction at 60 µM [23] of the same compound?
The fold induction at 60 µM was 0.8.

What about the Activity [24] of the same compound?
Its Activity is “Active”.

And the fold induction at 60 µM [25]?
Its fold induction at 60 µM is 0.5 to 1.

What about the fold change (FC) [26] of the same compound?
Its fold change (FC) is 1.7.

And the fold change (FC) [27]?
Its fold change (FC) is 0.4.

From ChEMBL document CHEMBL4152234, “Aminobenzothiazole derivatives stabilize the thermolabile p53 cancer mutant Y220C and show anticancer activity in p53-Y220C cell lines” (Eur J Med Chem, 2018)
